Experimental data: ChEMBL document CHEMBL3856206, “Nitroimidazole carboxamides as antiparasitic agents targeting Giardia lamblia, Entamoeba histolytica and Trichomonas vaginalis” (Eur J Med Chem, 2016)
Activity calls are given as the source filed them. The rule behind the calls is not given here.

How the values were obtained:
[1] = Selectivity index, ratio of CC50 for human HepG2 cells to EC50 for metronidazole sensitive Giardia lamblia WB trophozoites
[2] = Selectivity index, ratio of CC50 for HEK293 cells to EC50 for metronidazole sensitive Giardia lamblia WB trophozoites
Entamoeba histolytica [3] = assay: Potency index, ratio of metronidazole EC50 to compound EC50 for metronidazole sensitive Entamoeba histolytica HM-1:IMSS trophozoites; assay type: functional
[4] = Metabolic stability in human liver microsomes assessed as compound remaining at 5 uM after 2 hrs in presence of NADPH by LC/MS/MS analysis; assay type: ADME; details: read-out: Stability
Giardia intestinalis [5] = assay: Potency index, ratio of metronidazole EC50 to compound EC50 for metronidazole resistant Giardia lamblia 713M3 trophozoites; assay type: functional, Giardia duodenalis
Giardia intestinalis [6] = assay: Antiparasitic activity against metronidazole sensitive Giardia lamblia WB trophozoites assessed as morphological alterations at 3 times EC50 after 48 hrs under anaerobic conditions by phase contrast microscopic analysis; assay type: functional; details: Giardia duodenalis
[7] = Protein binding in human plasma at 5 uM after 30 min by ultrafiltration method; assay type: ADME, cell-free; details: 0.5 h
[8] = Antiparasitic activity against metronidazole sensitive Clostridium difficile 630 ATCC BAA-1382 after 24 hrs by broth microdilution method; assay type: functional, Clostridioides difficile 630; details: Clostridioides difficile, ATCC BAA-1382, 24 h
In short: (§1)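 C. difficile 630 and NAP1/027 grown anaerobically overnight in BHIS at 37 °C, diluted 40-fold, grown ~4.5 h to mid-log (OD600 0.4–0.6). Final inoculum 5 × 10^5 CFU/mL in BHIS against two-fold dilutions, 64 to 0.03 μg/mL, 3% maximum DMSO, in pre-reduced plates (5% H2, 10% CO2, 85% N2). Incubated 24 h at 37 °C. MIC is the lowest concentration without visible growth. Median of replicates reported.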

[9] = Cytotoxicity against human HepG2 cells assessed as cell growth inhibition after 24 hrs by resazurin assay; assay type: toxicity, cell-based
In short: (§2)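 HEK293 (3000/well) and HepG2 (5000/well) cells cultured 24 h in DMEM with 10% FBS at 37 °C, 5% CO2. Compound dilution series added, top concentration 100 μM, 0.5% final DMSO, for 24 h. Then 5 μM resazurin added for 2 h at 37 °C. 1% Triton X-100 served as the lysis control.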

Clostridioides difficile = assay: Antiparasitic activity against Clostridium difficile NAP1/027 ATCC BAA-1803 after 24 hrs by broth microdilution method; assay type: functional; details: NAP1/027 ATCC BAA-1803, 24 h; in short: as §1
Entamoeba histolytica [10] = assay: Antiparasitic activity against metronidazole sensitive Entamoeba histolytica HM-1:IMSS trophozoites after 24 to 48 hrs under anaerobic conditions by Celltiter-Glo assay; assay type: functional
In short: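 Axenic log-phase trophozoites in TYI-S-33 with penicillin and streptomycin, 5000 parasites per well. Tested over a final 8-point three-fold series, 0.01–25 μM. Incubated 24–48 h at 37 °C in anaerobe gas pouches. Viable cells measured by ATP bioluminescence (CellTiter-Glo) in triplicate to give EC50.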

[11] = Cytotoxicity against HEK293 cells assessed as cell growth inhibition after 24 hrs by resazurin assay; assay type: toxicity, cell-based; details: human; in short: as §2
Giardia intestinalis [12] = assay: Potency index, ratio of metronidazole EC50 to compound EC50 for metronidazole sensitive Giardia lamblia WB trophozoites; assay type: functional, Giardia duodenalis

Compound | Ratio CC50/EC50 [1] | Ratio CC50/EC50 [2] | further results
NC(=O)c1nc([N+](=O)[O-])cn1Cc1cccc(OC(F)(F)F)c1 | >12 | >12 | 
CN(C)C(=O)c1ncc([N+](=O)[O-])[nH]1 | >12 | >12 | Ratio EC50 (Entamoeba histolytica [3]): 2 - 3
Cn1c([N+](=O)[O-])cnc1C(=O)NCc1ccc(F)cc1 | >29 | >29 | remaining at 2 h, 5 µM [4]: 88%
CC(NC(=O)c1ncc([N+](=O)[O-])n1C)c1ccc(F)cc1 (stereo unspecified) | >34 | >34 | Ratio EC50 (Giardia intestinalis [5]): 3 - 12
CNC(=O)c1nc([N+](=O)[O-])cn1Cc1ccc(OC(F)(F)F)cc1 | >29 | >29 | 
O=C(c1ncc([N+](=O)[O-])[nH]1)N1CCOCC1 | >11 | >11 | remaining at 2 h, 5 µM [4]: 100%
O=C(NCc1ccc(F)cc1)c1ncc([N+](=O)[O-])[nH]1 | >250 | >250 | Activity (Giardia intestinalis [6]): Active; remaining at 2 h, 5 µM [4]: 94%; PPB [7]: > 99%
NC(=O)c1nc([N+](=O)[O-])cn1CC1CC1 |  |  | MIC [8]: > 64 µg/mL; CC50 at 24 h [9]: > 100 µM; MIC (Clostridioides difficile): > 64 µg/mL; EC50 (Entamoeba histolytica [10]; read-out: EC50): > 50 µM; EC50 (Entamoeba histolytica [10]; read-out: pEC50 (converted)): > 50.1 µM; CC50 at 24 h [11]: > 100 µM
NC(=O)c1nc([N+](=O)[O-])cn1Cc1ccccn1 | >3.7 | >3.7 | 
CCOC(=O)c1nc([N+](=O)[O-])cn1Cc1ccc(OC(F)(F)F)cc1 | >17 | >17 | 
CN(C)C(=O)c1ncc([N+](=O)[O-])n1C | >42 | >42 | 
CN(C)C(=O)c1nc([N+](=O)[O-])cn1Cc1ccc(OC(F)(F)F)cc1 | >37 | >37 | 
CC(NC(=O)c1ncc([N+](=O)[O-])[nH]1)c1ccc(F)cc1 (stereo unspecified) | >250 | >250 | Ratio EC50 (Entamoeba histolytica [3]): 2 - 3
NC(=O)c1nc([N+](=O)[O-])cn1Cc1ccc(OC(F)(F)F)cc1 | >22 | >22 | 
CNC(=O)c1ncc([N+](=O)[O-])[nH]1 | >10 | >10 | 
Cn1c([N+](=O)[O-])cnc1C(=O)NC1CCCCC1 | >20 | >20 | Ratio EC50 (Giardia intestinalis [5]): 3 - 12

Compound | Ratio CC50/EC50 [1] | Ratio CC50/EC50 [2] | further results
Cc1ccc(CCNC(=O)c2ncc([N+](=O)[O-])n2C)cc1 | >36 | >36 | 
Cn1c([N+](=O)[O-])cnc1C(=O)N1CCCC1 | >34 | >34 | Ratio EC50 (Giardia intestinalis [5]): 3 - 12
NNC(=O)c1nc([N+](=O)[O-])cn1Cc1ccc(OC(F)(F)F)cc1 | >13 | >13 | 
O=C(NCc1ccc(OC(F)(F)F)cc1)c1ncc([N+](=O)[O-])[nH]1 |  | >500 | 
Cn1c([N+](=O)[O-])cnc1C(=O)NCc1ccccn1 | >63 | >63 | Ratio EC50 (Giardia intestinalis [12]): 4; Ratio EC50 (Giardia intestinalis [5]): 3 - 12
CN(CCO)C(=O)c1ncc([N+](=O)[O-])[nH]1 | >4 | >4 | 
Cc1ncc([N+](=O)[O-])n1CCO [METRONIDAZOLE] |  |  | remaining at 2 h, 5 µM [4]: 100%
O=C(NCc1ccccn1)c1ncc([N+](=O)[O-])[nH]1 | >14 | >14 | 
O=C(c1ncc([N+](=O)[O-])[nH]1)N1CCCC1 | >29 | >29 | 
Cc1ccc(CCNC(=O)c2ncc([N+](=O)[O-])[nH]2)cc1 | >1000 | >1000 | Ratio EC50 (Entamoeba histolytica [3]): 2 - 3
O=C(NCc1cccc(OC(F)(F)F)c1)c1ncc([N+](=O)[O-])[nH]1 | >500 | >500 | 
O=C(NC1CC1)c1ncc([N+](=O)[O-])[nH]1 | >20 | >20 | 
Cn1c([N+](=O)[O-])cnc1C(=O)NC1CC1 | >29 | >29 | 
O=C(NC1CCCCC1)c1ncc([N+](=O)[O-])[nH]1 | >167 | >167 | Ratio EC50 (Entamoeba histolytica [3]): 2 - 3
O=C(NO)c1nc([N+](=O)[O-])cn1Cc1ccc(OC(F)(F)F)cc1 | >20 |  | 
Cn1c([N+](=O)[O-])cnc1C(=O)N1CCOCC1 | >63 | >63 | Ratio EC50 (Giardia intestinalis [12]): 4; remaining at 2 h, 5 µM [4]: 97%
